Test results from paper PMC7790458 (Journal of the American Chemical Society, 2020).

Assays:
E. coli ΔbamBΔtolC = experiment: MIC, CLSI broth microdilution; assay type: cell-based; conditions: MH-II broth with dipyridyl
[1] = tested on: periplasmic extract of E. coli K12 MG1655; experiment: acc release from fluorogenic peptides in periplasmic extract; assay type: biochemical; conditions: HPLC analysis (Figure S9)
[2] = Cleavage of acc peptide by human serum; assay type: in vitro ADME; conditions: fluorescence (Figure S8)
Summary of the method: (§1)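 Substrate is an N-acetylated peptide with 7-amino-4-carbamoylmethylcoumarin (acc) coupled directly to the P1 residue as an antibiotic surrogate, made by solid-phase synthesis. The substrate is incubated in human or mouse serum, and cleavage is followed as release of free fluorescent amino coumarin.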

[3] = Cleavage of acc peptide by mouse serum; assay type: in vitro ADME; conditions: compared with human serum
Summary of the method: as §1

E. coli ΔsurA = experiment: MIC, CLSI broth microdilution; assay type: cell-based; conditions: MH-II broth with dipyridyl
S. aureus Newman = experiment: MIC, CLSI broth microdilution; assay type: cell-based; conditions: MH-II broth with dipyridyl

Molecule | MIC (E. coli ΔbamBΔtolC) | substrate consumption at the end of the reaction [1] | half-life of acc release [2] [h] | cleavage by mouse serum [3] | MIC (E. coli ΔsurA) [µM] | MIC (S. aureus Newman) [µM]
CC(=O)NC[C@H]1CN(c2ccc(N3CCN(C(=O)CO)CC3)c(F)c2)C(=O)O1 [eperezolid] | susceptible | – | – | – | – | –
Ac-WSPKYM-acc [compound 1] | – | fully consumed | 3 to 4 | cleaved more rapidly | – | –
eperezolid-NH2 [compound 5] | > 171 µM | – | – | – | 43 | 43
